Data set [1] deals with Human immunodeficiency virus 1. As to the kind of experiment: Antiviral activity against wild-type HIV1 3B infected in human C8166 cells assessed as protection against virus-induced cytopathogenicity after 3 days by measuring syncytia under inverted microscope. It is filed as functional, organism-based. The note with it: Human immunodeficiency virus 1, 3B, C8166, 72 h. The method in brief:
(§1)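 C8166 cells at 4 × 10⁵/mL infected at M.O.I. 0.06 in the presence of serial compound concentrations, with AZT and GW678248 as drug controls. After 3 days of culture, syncytia (multinucleated giant cells) counted under an inverted microscope. EC₅₀ is the concentration blocking syncytium formation by 50%.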
Background: Damage to the host cells serves as the signal in cytopathic effect assays.

For data set [2], the system named is Human immunodeficiency virus 1. The data set can be described thus: Antiviral activity against HIV1 A17 expressing reverse transcriptase K103N/Y181C double mutant infected in human C8166 cells assessed as protection against virus-induced cytopathogenicity after 3 days by measuring syncytia under inverted microscope. It is filed as functional, organism-based. The conditions noted are these: Human immunodeficiency virus 1, A17, C8166, 72 h. The essentials: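 C8166 cells (4 × 10⁵/mL) infected with HIV-1 A17 at MOI 0.06 in the presence of various compound concentrations. AZT and GW678248 served as drug controls. After 3 days of culture, syncytia (multinucleated giant cells) were scored under an inverted microscope. EC₅₀ was calculated as the concentration blocking syncytium formation by 50%.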

The nature of data set [3]: Cytotoxicity against human C8166 cells by MTT colorimetric assay. It is filed as cell-based. The method in brief: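 Uninfected C8166 cells exposed to compounds; viability read by MTT colorimetric assay at absorbance 570/630 nm. CC₅₀ is the concentration reducing viability by 50%.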
Data set [4] is described as follows: Selectivity index, ratio of CC50 for human C8166 cells to EC50 for HIV1 3B infected in human C8166 cells. Format: toxicity, cell-based. The conditions noted are these: HIV-1 3B infected C8166 cells, read-out: Ratio CC50/EC50. The method in brief: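 Calculated as CC₅₀ (MTT viability of uninfected C8166 cells) divided by EC₅₀ against HIV-1 IIIB (syncytium scoring in C8166 cells, M.O.I. 0.06, 3 days).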

The test system of data set [5] is Human immunodeficiency virus 2. The data set can be described thus: Antiviral activity against HIV-2 ROD infected in human C8166 cells assessed as protection against viral cytopathogenicity after 3 days by measuring syncytia under inverted microscope. Format: functional, organism-based. The note with it: Human immunodeficiency virus 2, ISOLATE ROD, C8166, 72 h. The essentials:
as §1

24 compounds from ChEMBL document CHEMBL1811846, “Synthesis and biological activity of naphthyl-substituted (B-ring) benzophenone derivatives as novel non-nucleoside HIV-1 reverse transcriptase inhibitors” (Bioorg Med Chem, 2011) can be followed below.

A word on the EC50: it is the concentration giving half of the maximal effect. Broadly, the CC50 is the concentration at which the toxic effect on the cells reaches its halfway point. A higher CC50 goes with better tolerance by the cells.

Molecules are shown by their SMILES.

For the compound `Cc1cc(S(N)(=O)=O)ccc1NC(=O)COc1ccc2cc(Br)ccc2c1C(=O)c1cccc(Cl)c1`, the values for the EC50 in data set [1] and in data set [2] were 1.67 µM and 3.9 µM, respectively. The compound also returned a CC50 in data set [3] of 6.8 µM. Also, in data set [4], the selectivity ratio was 4.1.

For the compound `Cc1cc(S(N)(=O)=O)ccc1NC(=O)COc1ccc2ccccc2c1C(=O)c1cc(Cl)cc(C#N)c1`, the results for the EC50 in data set [1], in data set [2] and in data set [5] were 0.0048 µM, 2.1 µM and 23.6 µM, respectively. For the same compound, the CC50 in data set [3] was found to be 49.4 µM. The selectivity ratio in data set [4] was determined as 10300.

Turning to `Cc1ccc(C(=O)c2c(OCC(=O)Nc3ccc(S(N)(=O)=O)cc3C)ccc3ccccc23)cc1C`, the EC50 in data set [1] was 0.609 µM; in data set [2], 12.3 µM. The same compound registered a CC50 in data set [3] of 33 µM. Moreover, the selectivity ratio in data set [4] is 54.2.

Consider `Cc1cc(C)cc(C(=O)c2c(OCC(=O)Nc3ccc(S(N)(=O)=O)cc3C)ccc3ccccc23)c1`, for which the values for the EC50 in data set [1], in data set [2] and in data set [5] were 0.0078 µM, 8.4 µM and 45.4 µM, respectively. In data set [3], this compound yielded a CC50 of 39.1 µM. Further, the selectivity ratio in data set [4] was determined as 5040.

For `Cc1ccc(C(=O)c2c(OCC(=O)Nc3ccc(S(N)(=O)=O)cc3C)ccc3cc(C#N)ccc23)cc1C`, the EC50 came out at 86.3 µM in data set [1] and 97.3 µM in data set [2]. In data set [3], this compound showed a CC50 above 379 µM. Besides, the selectivity ratio in data set [4] was above 4.4.

Turning to `Cc1cc(S(N)(=O)=O)ccc1NC(=O)COc1ccc2ccccc2c1C(=O)c1cc(Cl)cc(Br)c1`, the EC50 came to 0.0271 µM in data set [1] and 7.5 µM in data set [2]. In addition, the CC50 in data set [3] is 36.6 µM. Besides, the selectivity ratio in data set [4] was found to be 1350.

Turning to `Cc1cc(S(N)(=O)=O)ccc1NC(=O)COc1ccc(Cl)cc1C(=O)c1cc(Cl)cc(C#N)c1`, the EC50 is 0.0014 µM in data set [2] and 2.1 µM in data set [5]. This compound also yielded a CC50 in data set [3] above 387 µM. For the same compound, the selectivity ratio in data set [4] is above 563000.

As to `Cc1cc(S(N)(=O)=O)ccc1NC(=O)COc1ccc2cc(Br)ccc2c1C(=O)c1cc(Cl)cc(Br)c1`, the EC50 in data set [1] worked out at 7.57 µM; in data set [2], 10.2 µM; in data set [5], 11.1 µM. Further, half-maximal cytotoxicity in data set [3] (CC50) was put at 28.5 µM. The selectivity ratio in data set [4] was 3.8.

With `Cc1cn([C@H]2C[C@H](N=[N+]=[N-])[C@@H](CO)O2)c(=O)[nH]c1=O` [ZIDOVUDINE], the EC50 in data set [2] is 0.023 µM; in data set [5], 0.039 µM. For the same compound, in data set [3], the CC50 stood at 5400 µM. Moreover, the selectivity ratio in data set [4] was determined as 422000.

Take `Cc1ccc(C(=O)c2c(OCC(=O)Nc3ccc(S(N)(=O)=O)cc3C)ccc3ccccc23)c(C)c1`: the figures for the EC50 in data set [1] and in data set [2] were 0.139 µM and 7.9 µM, respectively. The CC50 in data set [3] was determined as 25.5 µM. Also, the selectivity ratio in data set [4] is 183.

Consider `Cc1cc(S(N)(=O)=O)ccc1NC(=O)COc1ccc2cc(C#N)ccc2c1C(=O)c1cccc(Cl)c1`, for which the results for the EC50 in data set [1] and in data set [2] were 2.05 µM and 20.6 µM, respectively. The half-maximal cytotoxic concentration (CC50) in data set [3] is above 374 µM. Besides, the selectivity ratio in data set [4] is above 183.

For `Cc1ccc(C)c(C(=O)c2c(OCC(=O)Nc3ccc(S(N)(=O)=O)cc3C)ccc3cc(Br)ccc23)c1`, the EC50 was 2.64 µM in data set [1] and 20.7 µM in data set [2]. Also, in data set [3], the CC50 amounted to 14 µM. Also, in data set [4], the selectivity ratio came out at 5.3.

In the case of `Cc1ccc(C(=O)c2c(OCC(=O)Nc3ccc(S(N)(=O)=O)cc3C)ccc3cc(Br)ccc23)cc1C`, the values for the EC50 in data set [1] and in data set [2] were 31.9 µM and 28.2 µM, respectively. In data set [3], this compound showed a CC50 of 85.2 µM. Also, in data set [4], the selectivity ratio turned out to be 2.7.

Regarding `Cc1cc(S(N)(=O)=O)ccc1NC(=O)COc1ccc2ccccc2c1C(=O)c1ccccc1`, the EC50 in data set [1] is 0.0527 µM; in data set [2], 9.6 µM. This compound also registered a CC50 in data set [3] of 33.8 µM. The selectivity ratio in data set [4] was 642.

With `Cc1cc(C)cc(C(=O)c2c(OCC(=O)Nc3ccc(S(N)(=O)=O)cc3C)ccc3cc(Br)ccc23)c1`, the EC50 was 4.42 µM in data set [1], 7.8 µM in data set [2] and 29.8 µM in data set [5]. In data set [3], this compound registered a CC50 of 31 µM. Moreover, the selectivity ratio in data set [4] came out at 7.

Take `Cc1cccc(C(=O)c2c(OCC(=O)Nc3ccc(S(N)(=O)=O)cc3C)ccc3cc(Br)ccc23)c1`: the EC50 in data set [1] was determined as 2.3 µM; in data set [2], 3.4 µM. This compound returned a CC50 in data set [3] of 6.8 µM. In addition, the selectivity ratio in data set [4] turned out to be 2.9.

On to `Cc1ccc(C(=O)c2c(OCC(=O)Nc3ccc(S(N)(=O)=O)cc3C)ccc3cc(Br)ccc23)c(C)c1`, for which the EC50 in data set [1] amounted to 23.6 µM; in data set [2], 33.1 µM. Further, the CC50 in data set [3] was 61.4 µM. Besides, the selectivity ratio in data set [4] came out at 2.6.

For the compound `Cc1ccc(C)c(C(=O)c2c(OCC(=O)Nc3ccc(S(N)(=O)=O)cc3C)ccc3ccccc23)c1`, the EC50 in data set [1] is 0.0116 µM; in data set [2], 7.6 µM; in data set [5] it was 30.3 µM. This compound displayed a half-maximal cytotoxic concentration (CC50) in data set [3] of 47.5 µM. In addition, in data set [4], the selectivity ratio came to 4090.

As to `Cc1cc(S(N)(=O)=O)ccc1NC(=O)COc1ccc2cc(Br)ccc2c1C(=O)c1cccc(F)c1`, the EC50 in data set [1] came out at 9.17 µM; in data set [2], 9.7 µM; in data set [5], 6 µM. Besides, half-maximal cytotoxicity in data set [3] (CC50) was put at 24.5 µM. For the same compound, the selectivity ratio in data set [4] is 2.7.

For `Cc1cc(S(N)(=O)=O)ccc1NC(=O)COc1ccc2ccccc2c1C(=O)c1cccc(Cl)c1`, the EC50 in data set [1] was found to be 0.0338 µM; in data set [2], 9.5 µM; in data set [5], 34.5 µM. This compound also showed a CC50 in data set [3] of 37.4 µM. The selectivity ratio in data set [4] is 1110.

For `Cc1cc(S(N)(=O)=O)ccc1NC(=O)COc1ccc2cc(Br)ccc2c1C(=O)c1ccccc1`, the EC50 in data set [1] came out at 4.61 µM; in data set [2], 25.8 µM; in data set [5] it was 27.7 µM. The compound also came in with a CC50 in data set [3] of 29.2 µM. Besides, the selectivity ratio in data set [4] was 6.3.

For `Cc1cc(C)cc(C(=O)c2c(OCC(=O)Nc3ccc(S(N)(=O)=O)cc3C)ccc3cc(C#N)ccc23)c1`, the EC50 in data set [1] amounted to 1.78 µM; in data set [2], 16.3 µM. In data set [3], this compound returned a CC50 of 128 µM. Further, the selectivity ratio in data set [4] was found to be 72.

Regarding `Cc1cccc(C(=O)c2c(OCC(=O)Nc3ccc(S(N)(=O)=O)cc3C)ccc3cc(C#N)ccc23)c1`, the figures for the EC50 in data set [1] and in data set [2] were 0.791 µM and 10.4 µM, respectively. Also, in data set [3], it took 15.2 µM to reach half-maximal cytotoxicity (CC50). Moreover, the selectivity ratio in data set [4] amounted to 19.2.

On to `Cc1cccc(C(=O)c2c(OCC(=O)Nc3ccc(S(N)(=O)=O)cc3C)ccc3ccccc23)c1`, for which the EC50 in data set [1] stood at 0.0135 µM; in data set [2], 2.4 µM; in data set [5], 28.3 µM. The compound also yielded a cytotoxic concentration (CC50) in data set [3] of 40.4 µM. Moreover, the selectivity ratio in data set [4] came to 2990.
